What was measured:
Type in all cases: functional
DU-145 = experiment: Anticancer activity against human DU145 cells assessed as cell growth promotion at 10^-5 M after 48 hrs by SRB assay relative to control
NCI-H322M = experiment: Anticancer activity against human NCI-H322M cells assessed as cell growth promotion at 10^-5 M after 48 hrs by SRB assay relative to control
Malme-3M = experiment: Anticancer activity against human MALME-3M cells assessed as cell growth promotion at 10^-5 M after 48 hrs by SRB assay relative to control
MOLT-4 = experiment: Anticancer activity against human MOLT4 cells assessed as cell growth promotion at 10^-5 M after 48 hrs by SRB assay relative to control
OVCAR-3 = experiment: Anticancer activity against human OVCAR3 cells assessed as cell growth promotion at 10^-5 M after 48 hrs by SRB assay relative to control
NCI-H23 = experiment: Anticancer activity against human NCI-H23 cells assessed as cell growth promotion at 10^-5 M after 48 hrs by SRB assay relative to control
NCI-H460 = experiment: Anticancer activity against human NCI-H460 cells assessed as cell growth promotion at 10^-5 M after 48 hrs by SRB assay relative to control
OVCAR-8 = experiment: Anticancer activity against human OVCAR8 cells assessed as cell growth promotion at 10^-5 M after 48 hrs by SRB assay relative to control
EKVX = experiment: Anticancer activity against human EKVX cells assessed as cell growth promotion at 10^-5 M after 48 hrs by SRB assay relative to control
TK-10 = experiment: Anticancer activity against human TK10 cells assessed as cell growth promotion at 10^-5 M after 48 hrs by SRB assay relative to control
SF-295 = experiment: Anticancer activity against human SF295 cells assessed as cell growth promotion at 10^-5 M after 48 hrs by SRB assay relative to control
HL-60(TB) = experiment: Anticancer activity against human HL-60(TB) cells assessed as cell growth promotion at 10^-5 M after 48 hrs by SRB assay relative to control
Outline: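 NCI-60 single-dose screen: compound at 10^-5 M, 48 h at 37 °C, 5% CO2; cells grown in RPMI 1640 with 5% FBS and 2 mM L-glutamine, pre-incubated 24 h before dosing. Adherent cells fixed with cold TCA; endpoint is sulforhodamine B protein staining. Percent growth of treated cells is reported relative to untreated control.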

KM12 = experiment: Anticancer activity against human KM12 cells assessed as cell growth promotion at 10^-5 M after 48 hrs by SRB assay relative to control
MDA-MB-468 = experiment: Anticancer activity against human MDA-MB-468 cells assessed as cell growth promotion at 10^-5 M after 48 hrs by SRB assay relative to control
OVCAR-5 = experiment: Anticancer activity against human OVCAR5 cells assessed as cell growth promotion at 10^-5 M after 48 hrs by SRB assay relative to control
SK-OV-3 = experiment: Anticancer activity against human SKOV3 cells assessed as cell growth promotion at 10^-5 M after 48 hrs by SRB assay relative to control
[1] = Anticancer activity against human Hs 578T cells assessed as cell growth promotion at 10^-5 M after 48 hrs by SRB assay relative to control
K562 = experiment: Anticancer activity against human K562 cells assessed as cell growth promotion at 10^-5 M after 48 hrs by SRB assay relative to control
SK-MEL-28 = experiment: Anticancer activity against human SK-MEL-28 cells assessed as cell growth promotion at 10^-5 M after 48 hrs by SRB assay relative to control
IGROV-1 = experiment: Anticancer activity against human IGROV1 cells assessed as cell growth promotion at 10^-5 M after 48 hrs by SRB assay relative to control
SF-268 = experiment: Anticancer activity against human SF268 cells assessed as cell growth promotion at 10^-5 M after 48 hrs by SRB assay relative to control
SF-539 = experiment: Anticancer activity against human SF539 cells assessed as cell growth promotion at 10^-5 M after 48 hrs by SRB assay relative to control
A549 = experiment: Anticancer activity against human A549 cells assessed as cell growth promotion at 10^-5 M after 48 hrs by SRB assay relative to control
786-0 = experiment: Anticancer activity against human 786-0 cells assessed as cell growth promotion at 10^-5 M after 48 hrs by SRB assay relative to control
HOP-62 = experiment: Anticancer activity against human HOP62 cells assessed as cell growth promotion at 10^-5 M after 48 hrs by SRB assay relative to control
NCI/ADR-RES = experiment: Anticancer activity against human NCI/ADR-RES cells assessed as cell growth promotion at 10^-5 M after 48 hrs by SRB assay relative to control
MDA-MB-231 = experiment: Anticancer activity against human MDA-MB-231 cells assessed as cell growth promotion at 10^-5 M after 48 hrs by SRB assay relative to control
SW-620 = experiment: Anticancer activity against human SW620 cells assessed as cell growth promotion at 10^-5 M after 48 hrs by SRB assay relative to control
HCT-116 = experiment: Anticancer activity against human HCT116 cells assessed as cell growth promotion at 10^-5 M after 48 hrs by SRB assay relative to control
UACC-62 = experiment: Anticancer activity against human UACC62 cells assessed as cell growth promotion at 10^-5 M after 48 hrs by SRB assay relative to control
COLO 205 = experiment: Anticancer activity against human COLO205 cells assessed as cell growth promotion at 10^-5 M after 48 hrs by SRB assay relative to control
A498 = experiment: Anticancer activity against human A498 cells assessed as cell growth promotion at 10^-5 M after 48 hrs by SRB assay relative to control
T47D = experiment: Anticancer activity against human T47D cells assessed as cell growth promotion at 10^-5 M after 48 hrs by SRB assay relative to control
HCC 2998 = experiment: Anticancer activity against human HCC2998 cells assessed as cell growth promotion at 10^-5 M after 48 hrs by SRB assay relative to control
PC-3 = experiment: Anticancer activity against human PC3 cells assessed as cell growth promotion at 10^-5 M after 48 hrs by SRB assay relative to control
MCF7 = experiment: Anticancer activity against human MCF7 cells assessed as cell growth promotion at 10^-5 M after 48 hrs by SRB assay relative to control
SK-MEL-5 = experiment: Anticancer activity against human SK-MEL-5 cells assessed as cell growth promotion at 10^-5 M after 48 hrs by SRB assay relative to control
LOX IMVI = experiment: Anticancer activity against human LOXIMVI cells assessed as cell growth promotion at 10^-5 M after 48 hrs by SRB assay relative to control

| Structure (SMILES) | Activity (DU-145) | Activity (NCI-H322M) | Activity (Malme-3M) | Activity (MOLT-4) | Activity (OVCAR-3) | Activity (NCI-H23) | Activity (NCI-H460) | Activity (OVCAR-8) | Activity (EKVX) | Activity (TK-10) | Activity (SF-295) | Activity (HL-60(TB)) | Activity (KM12) | Activity (MDA-MB-468) | Activity (OVCAR-5) | Activity (SK-OV-3) | Activity [1] | Activity (K562) | Activity (SK-MEL-28) | Activity (IGROV-1) | also measured |
| --- | --- | --- | --- | --- | --- | --- | --- | --- | --- | --- | --- | --- | --- | --- | --- | --- | --- | --- | --- | --- | --- |
| O=C(Nc1ccccc1C(=O)Nc1ccc(/C=C/c2ccc(Cl)cc2)cc1)c1ccco1 | 112% | 110% | 115% | 100% | 109% | 95.98% | 107% | 100% | 80.41% | 127% | 122% | 96.67% | 110% | 108% | 108% | 116% | 113% | 95.66% | 111% | 117% | Activity (SF-268): 107%; Activity (SF-539): 97.41%; Activity (A549): 102%; Activity (786-0): 103%; Activity (HOP-62): 104%; Activity (NCI/ADR-RES): 104%; Activity (MDA-MB-231): 102%; Activity (SW-620): 106%; Activity (HCT-116): 108%; Activity (UACC-62): 101%; Activity (COLO 205): 128%; Activity (A498): 69.42%; Activity (T47D): 106%; Activity (HCC 2998): 96.83%; Activity (PC-3): 115%; Activity (MCF7): 98.82%; Activity (SK-MEL-5): 105%; Activity (LOX IMVI): 94.63% |
| O=c1c2ccccc2nc(-c2ccco2)n1/N=C/c1ccccc1Cl | 56.23% | 36.23% | 78.64% | 99.12% | 27.98% | 64.87% | 28.38% | 26.87% | 64.12% | 73.98% | 52.12% | 89.12% | 26.67% | 78.92% | 37.89% | 25.85% | 83.85% | 101.3% | 38.98% | 71.23% | Activity (SF-268): 72.86%; Activity (SF-539): 24.89%; Activity (A549): 38.12%; Activity (786-0): 26.39%; Activity (HOP-62): -34.84%; Activity (NCI/ADR-RES): 12.24%; Activity (MDA-MB-231): 52.12%; Activity (SW-620): 34.38%; Activity (HCT-116): 24.88%; Activity (UACC-62): 62.82%; Activity (COLO 205): 32.76%; Activity (A498): 36.82%; Activity (T47D): 62.59%; Activity (HCC 2998): 34.89%; Activity (PC-3): 78.23%; Activity (MCF7): 63.86%; Activity (SK-MEL-5): 48.82%; Activity (LOX IMVI): 34.24% |
| C(=C\c1nc2ccccc2nc1SCc1nc2ccccc2[nH]1)/c1ccccc1 | 74.33% | 86.4% | 63.63% | 63.07% | 65.02% | 52.23% | 70.22% | 82.17% | 22.23% | 44.74% | 58.32% | 77.83% | 79.7% | 39.93% | 95.41% | 73.61% | 90.1% | 61.44% | 94.52% | 87.44% | Activity (SF-268): 88.12%; Activity (SF-539): 97.75%; Activity (A549): 64.03%; Activity (786-0): 76.68%; Activity (HOP-62): 88.3%; Activity (NCI/ADR-RES): 53.22%; Activity (MDA-MB-231): 77.23%; Activity (SW-620): 83.03%; Activity (HCT-116): 35.79%; Activity (UACC-62): 61.37%; Activity (COLO 205): 75.7%; Activity (A498): 71.11%; Activity (T47D): 34.6%; Activity (HCC 2998): 86.35%; Activity (MCF7): 40.3%; Activity (SK-MEL-5): 17.4%; Activity (LOX IMVI): 56.83% |

From ChEMBL document CHEMBL1781959, “Synthesis and in vitro antitumor activity of substituted quinazoline and quinoxaline derivatives: search for anticancer agent” (Eur J Med Chem, 2011)
